Test results: ChEMBL document CHEMBL3425411, “Synthesis of β-Carboline-Based N-Heterocyclic Carbenes and Their Antiproliferative and Antimetastatic Activities against Human Breast Cancer Cells” (J Med Chem, 2015)
Activity calls are given as the source filed them. The calls are words filed in the database; no cut-off is given here.

Assays:
[1] = tested on: MDA-MB-231; assay: Downregulation of Bcl-XL expression in human MDA-MB-231 cells at 5 to 7.5 uM after 24 hrs by Western blot analysis; type: functional, cell-based
Procedure, shortened: (§1)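 Cells were treated for 24 h. Lysates were made in RIPA buffer, and 40 μg protein was resolved on 10–15% SDS-PAGE and transferred to PVDF. Membranes were blocked with 5% milk and probed overnight at 4 °C with primary antibodies, then HRP secondaries. Detection was by ECL with β-actin as loading control. Blots represent three independent experiments.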

[2] = molecular target: Matrix metalloproteinase-9 (Homo sapiens) (UniProt P14780); assay: Inhibition of MMP-9 in human MDA-MB-231 cells at 1 to 5 uM after 24 hrs by gelatin zymographic method; type: cell-based
Matrix metalloproteinase-9 (Homo sapiens), sequence (P14780 whole entry): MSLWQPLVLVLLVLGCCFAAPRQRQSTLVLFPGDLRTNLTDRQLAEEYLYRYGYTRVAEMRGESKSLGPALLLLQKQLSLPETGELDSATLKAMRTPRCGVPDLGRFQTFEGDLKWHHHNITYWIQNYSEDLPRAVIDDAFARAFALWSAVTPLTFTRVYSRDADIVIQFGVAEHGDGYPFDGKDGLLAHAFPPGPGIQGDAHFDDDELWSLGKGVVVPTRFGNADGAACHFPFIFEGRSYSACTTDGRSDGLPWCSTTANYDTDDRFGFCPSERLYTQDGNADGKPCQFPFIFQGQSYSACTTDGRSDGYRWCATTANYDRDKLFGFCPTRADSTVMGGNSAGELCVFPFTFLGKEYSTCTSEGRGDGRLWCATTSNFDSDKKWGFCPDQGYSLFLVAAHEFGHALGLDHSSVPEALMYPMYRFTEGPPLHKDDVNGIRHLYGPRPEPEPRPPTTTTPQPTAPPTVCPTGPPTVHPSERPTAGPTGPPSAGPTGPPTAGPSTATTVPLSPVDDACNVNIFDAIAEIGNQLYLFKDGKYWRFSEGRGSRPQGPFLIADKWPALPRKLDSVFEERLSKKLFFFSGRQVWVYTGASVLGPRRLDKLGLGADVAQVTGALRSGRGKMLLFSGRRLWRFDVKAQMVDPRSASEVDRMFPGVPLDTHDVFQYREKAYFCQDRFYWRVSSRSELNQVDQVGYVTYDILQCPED
Procedure, shortened: (§2)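 MDA-MB-231 cells, 1 × 10⁵ per well, treated 24 h with 0, 1, 2.5, 5 or 7.5 μM. Conditioned medium centrifuged and equal protein loaded on 8% SDS–PAGE containing 0.1% gelatin, run at 80 V. Triton X-100 washes, then developed 20 h at 37 °C in Tris-HCl pH 7.5 with NaCl, CaCl₂ and ZnCl₂. Coomassie stain, then destain.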

[3] = tested on: MDA-MB-231; assay: Downregulation of CDK1 expression in human MDA-MB-231 cells at 5 to 7.5 uM after 24 hrs by Western blot analysis; type: functional, cell-based; procedure, shortened: as §1
[4] = molecular target: 72 kDa type IV collagenase (Homo sapiens) (UniProt P08253); assay: Inhibition of MMP-2 in human MDA-MB-231 cells at 1 to 5 uM after 24 hrs by gelatin zymographic method; type: cell-based; procedure, shortened: as §2
72 kDa type IV collagenase (Homo sapiens), sequence (P08253 110-660 limits assumed): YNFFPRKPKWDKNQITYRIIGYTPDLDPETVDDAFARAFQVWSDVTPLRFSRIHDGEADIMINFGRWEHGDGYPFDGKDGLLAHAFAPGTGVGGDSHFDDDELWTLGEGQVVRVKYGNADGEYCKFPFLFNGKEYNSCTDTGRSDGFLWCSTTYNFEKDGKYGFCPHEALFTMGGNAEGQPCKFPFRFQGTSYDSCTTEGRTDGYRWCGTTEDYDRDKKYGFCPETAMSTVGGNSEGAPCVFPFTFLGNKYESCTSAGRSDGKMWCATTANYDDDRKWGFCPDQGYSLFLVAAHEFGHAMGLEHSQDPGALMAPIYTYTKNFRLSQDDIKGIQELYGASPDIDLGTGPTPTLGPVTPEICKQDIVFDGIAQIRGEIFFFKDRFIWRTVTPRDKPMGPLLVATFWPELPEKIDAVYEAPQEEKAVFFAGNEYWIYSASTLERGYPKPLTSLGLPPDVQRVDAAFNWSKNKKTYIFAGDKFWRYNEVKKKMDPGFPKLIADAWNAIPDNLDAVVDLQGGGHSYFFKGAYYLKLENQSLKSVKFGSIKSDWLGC

[5] = tested on: MDA-MB-231; assay: Downregulation of survivin expression in human MDA-MB-231 cells at 5 to 7.5 uM after 24 hrs by Western blot analysis; type: functional, cell-based; procedure, shortened: as §1
[6] = tested on: MDA-MB-231; assay: Upregulation of cleaved caspase-3 expression in human MDA-MB-231 cells at 5 to 7.5 uM after 24 hrs by Western blot analysis; type: functional, cell-based
Procedure, shortened: (§3)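 MDA-MB-231 cells treated 24 h, then lysed in RIPA buffer. 40 μg protein run on 10–15% SDS–PAGE and transferred to PVDF. Blocked in 5% milk, probed overnight at 4 °C with primary antibodies (phospho- and total ERK1/2, JNK, p38, cleaved caspase-3), then HRP secondary. ECL detection with β-actin as loading control. Blots representative of three experiments.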

[7] = tested on: MDA-MB-231; assay: Downregulation of cyclin B expression in human MDA-MB-231 cells at 5 to 7.5 uM after 24 hrs by Western blot analysis; type: functional, cell-based; procedure, shortened: as §1
[8] = molecular target: T1, Albumin (Homo sapiens, UniProt P02768); assay: Binding affinity to human serum albumin at 2 to 50 uM at pH 7.4 by fluorescence spectra analysis; type: ADME; settings: isolated protein, pH 7.4, 50 µM
T1 sequence (P02768 whole entry): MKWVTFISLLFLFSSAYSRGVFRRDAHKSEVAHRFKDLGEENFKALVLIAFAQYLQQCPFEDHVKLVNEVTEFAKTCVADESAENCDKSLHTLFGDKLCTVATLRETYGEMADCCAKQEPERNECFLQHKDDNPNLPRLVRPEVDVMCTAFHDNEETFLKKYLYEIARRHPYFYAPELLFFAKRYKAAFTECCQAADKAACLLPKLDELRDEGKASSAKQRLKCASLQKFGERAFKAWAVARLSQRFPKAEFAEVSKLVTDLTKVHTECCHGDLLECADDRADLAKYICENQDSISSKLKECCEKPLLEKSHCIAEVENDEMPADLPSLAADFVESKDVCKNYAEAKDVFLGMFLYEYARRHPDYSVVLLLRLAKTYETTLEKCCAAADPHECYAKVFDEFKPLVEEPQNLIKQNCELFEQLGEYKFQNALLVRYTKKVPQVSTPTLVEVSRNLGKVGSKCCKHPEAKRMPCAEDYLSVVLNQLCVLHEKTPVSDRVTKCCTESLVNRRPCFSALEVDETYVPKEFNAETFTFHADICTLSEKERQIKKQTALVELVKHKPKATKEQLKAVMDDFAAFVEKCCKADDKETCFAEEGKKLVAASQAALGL
Procedure, shortened: (§4)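 Fatty-acid-free HSA (10 μM) in 0.05 M phosphate buffer pH 7.4 was titrated with compound from 0 to 50 μM. Trp emission was excited at 295 nm and quenching was monitored. Data were fitted to the Stern–Volmer equation and a modified log[(F₀−F)/F] versus log[Q] plot, giving Kb and n from intercept and slope.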

[9] = tested on: MDA-MB-231; assay: Downregulation of CDC25C expression in human MDA-MB-231 cells at 5 to 7.5 uM after 24 hrs by Western blot analysis; type: functional, cell-based; procedure, shortened: as §1
[10] = molecular target: T1, Albumin; assay: Binding affinity to human serum albumin at 283 K at pH 7.4 by fluorescence spectra analysis; type: ADME; settings: isolated protein
Procedure, shortened: (§5)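 Steady-state Trp fluorescence quenching of HSA (10 μM, 0.05 M phosphate pH 7.4, excitation 295 nm) by increasing compound was run at each of three temperatures. F₀/F was fitted to the Stern–Volmer equation for KSV. Binding constant Kb and n came from the modified equation log[(F₀−F)/F] = log Kb + n log[Q].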

[11] = molecular target: T1, Albumin; assay: Binding affinity to human serum albumin assessed as change in secondary structure up to 40 uM at pH 7.4 by circular dichroism spectra analysis; type: ADME; settings: isolated protein
[12] = molecular target: MAP kinase p38 (Homo sapiens) (UniProt O15264+Q15759+Q16539+P53778); assay: Induction of p38 MAPK phosphorylation in human MDA-MB-231 cells at 5 to 7.5 uM after 24 hrs by Western blot analysis; type: cell-based; procedure, shortened: as §3
[13] = molecular target: T1, Albumin; assay: Binding affinity to human serum albumin at 2 to 50 uM at pH 7.4 by spectroscopic analysis; type: ADME; settings: isolated protein, pH 7.4, 50 µM; procedure, shortened: as §4
[14] = tested on: MDA-MB-231; assay: Antimigratory activity against human MDA-MB-231 cells at 2.5 to 5 uM after 12 to 24 hrs by wound healing assay; type: functional, cell-based
Procedure, shortened: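 2 × 10⁵ cells were plated in six-well plates and scratched with a 200 μL tip. Debris was removed, then cells were treated (0, 1, 2.5, 5, 7.5 μM; or 0–5 μM). The wound was photographed at 0, 12 and 24 h under 100× phase contrast. Area was measured as percent wound closure versus control. Three independent experiments, mean ± SEM.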

[15] = tested on: MDA-MB-231; assay: Antiinvasive activity against human MDA-MB-231 cells at 1 uM after 48 hrs by transwell assay; type: functional, cell-based
Procedure, shortened: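 Matrigel (growth factor reduced, diluted in serum-free medium) coated on 8 μm pore polycarbonate transwell membranes, set 2 h at 37 °C. 30 000 cells/well seeded in RPMI-1640 with 1% FBS plus compound; lower chamber had 10% FBS as chemoattractant. After 48 h, non-invaded cells were swabbed off and invaded cells were methanol-fixed and stained with 0.1% crystal violet. At least 10 random fields were counted and expressed versus control.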

[16] = molecular target: Mitogen-activated protein kinase; ERK1/ERK2 (Homo sapiens) (UniProt P27361+P28482); assay: Inhibition of ERK1/2 phosphorylation in human MDA-MB-231 cells at 5 to 7.5 uM after 24 hrs by Western blot analysis; type: cell-based; procedure, shortened: as §3
Mitogen-activated protein kinase; ERK1/ERK2 (Homo sapiens), sequence (P27361 whole entry, looked up): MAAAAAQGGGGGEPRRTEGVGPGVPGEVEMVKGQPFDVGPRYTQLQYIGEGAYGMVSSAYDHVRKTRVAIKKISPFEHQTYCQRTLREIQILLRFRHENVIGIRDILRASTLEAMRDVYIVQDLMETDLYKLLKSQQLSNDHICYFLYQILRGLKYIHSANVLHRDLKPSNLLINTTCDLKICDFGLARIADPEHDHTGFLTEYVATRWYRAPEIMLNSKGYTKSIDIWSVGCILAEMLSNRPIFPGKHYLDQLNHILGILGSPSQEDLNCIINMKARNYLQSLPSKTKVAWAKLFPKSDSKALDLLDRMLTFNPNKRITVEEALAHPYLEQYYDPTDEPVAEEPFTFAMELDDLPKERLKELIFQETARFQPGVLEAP
Mitogen-activated protein kinase; ERK1/ERK2 (Homo sapiens), sequence (P28482 whole entry, looked up): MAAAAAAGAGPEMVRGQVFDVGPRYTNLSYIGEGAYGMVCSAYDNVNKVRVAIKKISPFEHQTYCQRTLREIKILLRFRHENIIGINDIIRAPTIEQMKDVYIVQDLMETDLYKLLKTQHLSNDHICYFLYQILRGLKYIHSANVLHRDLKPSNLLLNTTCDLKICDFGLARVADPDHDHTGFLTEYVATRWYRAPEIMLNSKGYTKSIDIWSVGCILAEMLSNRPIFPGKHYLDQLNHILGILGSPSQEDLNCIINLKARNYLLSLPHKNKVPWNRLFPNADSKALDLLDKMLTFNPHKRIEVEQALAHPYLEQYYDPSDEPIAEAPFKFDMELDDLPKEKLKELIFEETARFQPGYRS

[17] = molecular target: T1, Albumin; assay: Binding affinity to human serum albumin at 293 K at pH 7.4 by fluorescence spectra analysis; type: ADME; settings: isolated protein; procedure, shortened: as §5
[18] = tested on: MDA-MB-231; assay: Downregulation of Bcl-2 expression in human MDA-MB-231 cells at 5 to 7.5 uM after 24 hrs by Western blot analysis; type: functional, cell-based; procedure, shortened: as §1
[19] = tested on: MDA-MB-231; assay: Induction of apoptosis in human MDA-MB-231 cells assessed as PARP cleavage at 5 to 7.5 uM after 24 hrs by Western blot analysis; type: functional, cell-based; procedure, shortened: as §1
[20] = molecular target: c-Jun N-terminal kinase, JNK (Homo sapiens) (UniProt P45983+P53779+P45984); assay: Inhibition of SAPK/JNK phosphorylation in human MDA-MB-231 cells at 5 to 7.5 uM after 24 hrs by Western blot analysis; type: cell-based; procedure, shortened: as §3
[21] = molecular target: T1, Albumin; assay: Binding affinity to human serum albumin at 303 K at pH 7.4 by fluorescence spectra analysis; type: ADME; settings: isolated protein; procedure, shortened: as §5

inhibition [2]: Active | inhibition [4]: Active | Activity [8]: Active | Kb [10]: 9.77 ×10⁴ L/mol | Activity [11]: Not Active | Activity [12]: Active | Activity [13]: Active | inhibition [16]: Active | Kb [17]: 8.91 ×10⁴ L/mol | inhibition [20]: Active | Kb [21]: 7.94 ×10⁴ L/mol
SMILES: COC(=O)c1cc2c3ccccc3[nH]c2c2cn(-c3ccc(F)cc3Cl)c[n+]12.[Cl-]
Activity [1]: Active | Activity [3]: Active | Activity [5]: Active | Activity [6]: Active | Activity [7]: Active | Activity [9]: Active | Activity [14]: Active | Activity [15]: Active | Activity [18]: Active | Activity [19]: Active
